Bioassay records deposited in PubChem by Broad Institute.
DENV2 CPE rescue – inhibitors of DENV2 cytopathic effect | DENV2-infected cells, cytopathic effect rescue, plate reader | 350,000 tested, 1.7% active | CPE inhibition, % at 9.99 µM; in the data active means CPE inhibition above about 20%, passing the limit was not always enough; inconclusive means no clear call, values can overlap the other calls; tested in BHK-21 cells;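 further: 0% = median of neutral control wells and 100% = median of positive control wells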
XiGFP reactiv – activators of X-chromosome reactivation in mouse fibroblasts; XiGFP mouse fibroblasts, % GFP-positive cells imaging, 3 d; cells co-treated with 5-aza-dC sensitizer; scaled so ellipticine positive control = 100%; activation, % at 7.58 µM; 360,000 tested, 0.055% active; AID 743238;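 active means mean normalized replicate activation at least 10% and every replicate at or above 10%; inconclusive means only one of the two criteria met; inactive means mean below 10% and not all replicates reach 10%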;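 further: 0% = median of on-plate neutral control wells and 100% = ellipticine 6 µM median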
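System: SV40-immortalized XiGFP fibroblast cells, line 68-5-11 / Incubation: 3-day compound exposure, then 15 min fixation at room temperature / Compound: single concentration per compound, delivered by pin transfer / Buffer or medium: DMEM plus 5-aza-dC sensitizer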
Statin myotox sup – suppression of simvastatin myotoxicity; C2C12 myotubes + simvastatin, ATP luminescence, 48 h; scaled: DMSO 0, geranylgeraniol control 100; rescue of ATP level, % at 7.49 µM; 330,000 tested, 0.78% active;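 active means mean ATP rescue above about 67%, or every replicate alone reaching that limit, limit read from the data, passing the limit was not always enough; inconclusive means no clear call, values can overlap the other calls; inactive means mean under the limit and some replicate under it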;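 further: myotubes were challenged with 10 µM simvastatin during compound exposure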
Cneo AK release – causes C. neoformans cell lysis | adenylate kinase release luminescence, 4 h; normalised: neutral wells 0, clomiphene wells 100 | lysis activity, % at 15 µM | 360,000 tested, 0.2% active;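 active means mean lysis activity across replicates of at least 80%, whatever share of replicates individually reach that level; inactive means mean lysis activity below 80%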
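Material – log-phase Cryptococcus neoformans yeast cells · Input – 5 × 10^6 yeast cells/mL · Medium – fresh YPD growth medium · Doses – single compound concentration per well · Timing – static 4 h at 37 °C with compound, 1 h detection · Detection – adenylate kinase release luminescence · Read-out – signal increase indicating cell lysis · Control set – Clomiphene as positive lysis control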
Starred values were filed as active, the others as inactive; ? = inconclusive; . = no result shown; ! = a repeat was not active. Hits are enriched below; roughly 2.1% of the tested compounds scored in any of these assays.

SMILES | DENV2 CPE rescue | XiGFP reactiv | Statin myotox sup | Cneo AK release
C[C@@H]1CN([C@@H](C)CO)C(=O)c2cc(NC(=O)Cc3ccccc3)ccc2O[C@@H](C)CCCCO[C@@H]1CN(C)S(=O)(=O)c1ccc(F)cc1 | -7 | 0 | 101* | 0
COc1cccc(-c2ccc([C@H]3[C@H]4CN(CC5CC5)CCCCN4[C@H]3CO)cc2)c1 | 19 | 0 | -6 | 40
Cc1ccc(CNC(=O)CCS(=O)(=O)c2cc3c(cc2Cl)NC(=O)CO3)cc1 | 16 | 0 | 8 | 3
C[C@H]1CN([C@@H](C)CO)S(=O)(=O)c2ccc(C#Cc3cccc(F)c3)cc2O[C@@H]1CN(C)C | -5 | -1 | 2 | 94*
O=C(C[C@@H]1CC[C@H](NC(=O)CN2CCOCC2)[C@H](CO)O1)NCCc1ccncc1 | 4 | 1 | 7 | 45
COc1ccc(S(=O)(=O)N(C)C[C@H]2OCCCC[C@H](C)Oc3ccc(NC(=O)C4CCCCC4)cc3C(=O)N([C@H](C)CO)C[C@H]2C)cc1 | -2 | 0 | . | -1
OC[C@@H]1[C@H](c2ccc(-c3ccccc3F)cc2)[C@@H]2CN(Cc3ccncc3)CCCCN12 | . | 0 | . | 0
C[C@H](CO)N1C[C@H](C)[C@H](CN(C)S(=O)(=O)c2ccc(F)cc2)Oc2ccc(NS(=O)(=O)c3ccc(F)cc3)cc2CC1=O | -10 | 0 | 2 | 0
C[C@H](CO)N1C[C@H](C)[C@H](CN(C)Cc2ccc(-c3ccccc3)cc2)Oc2ccc(NS(=O)(=O)c3cn(C)cn3)cc2CC1=O | 3 | -1 | -1 | .
Cc1ccc(N2CCN(/N=C/c3sccc3C)CC2)cc1 | . | . | 140* | 3
CCOc1ccc(/C=N/NC(=O)c2ccccc2O)cc1CN1CC2CC(C1)c1cccc(=O)n1C2 (stereo unspecified) | 58* | . | 0 | -1
Cc1noc(C)c1NC(=O)Nc1cccc2c1O[C@@H](CN(C)S(=O)(=O)c1ccc(F)cc1)[C@@H](C)CN([C@@H](C)CO)C2=O | 89* | 0 | 0 | 57
CCCNC(=O)C[C@H]1C[C@H]2c3cc(NC(=O)Nc4ccc(OC)cc4)ccc3O[C@H]2[C@@H](CO)O1 | 1 | 0 | 1 | 90*
CCNC(=O)[C@H]1[C@H](CO)[C@H]2Cn3c(ccc(C4=CCCC4)c3=O)[C@H]2N1C(=O)C1CC1 | 1 | 0 | -8 | -1
C[C@H]1CN([C@@H](C)CO)C(=O)c2cc(C#CC3CC3)cnc2O[C@@H]1CN(C)C | 69* | 0 | 1 | -5
CN1c2ccc(C#Cc3cccnc3)cc2[C@@H]2[C@@H](CCN2S(=O)(=O)c2cccc(F)c2)[C@H]1CO | -13 | 0 | -57 | 65
CCCC#Cc1ccc([C@H]2[C@H](CO)N3CCCCN(S(=O)(=O)c4ccccc4C)C[C@@H]23)cc1 | -11 | 0 | . | 9
O=C(C[C@@H]1CC[C@@H]2[C@H](COC[C@@H](O)CN2Cc2ccccc2)O1)NCCCN1CCOCC1 | -13 | 0 | 2 | -3
COCC(=O)Nc1ccc2c(c1)C(=O)N(C)C[C@@H](OC)[C@H](C)CN(C(=O)c1ccccn1)[C@H](C)CO2 | -5 | 1 | -1 | -2
CCCC#Cc1ccc([C@H]2[C@@H](CO)N3CCCCN(Cc4cccnc4)C[C@@H]23)cc1 | 33* | 0 | 7 | 0
C[C@H]1CN([C@@H](C)CO)C(=O)c2cc(N(C)C)ccc2O[C@@H]1CN(C)Cc1ccc(-c2ccccc2)cc1 | 18 | 0 | -61 | -1
c1ccc(CCNc2nc(-c3ccccn3)nc3ccccc23)cc1 | -15 | 26* | . | 1
C[C@@H]1CN([C@@H](C)CO)C(=O)c2cccc(NC(=O)Nc3ccccc3)c2O[C@@H]1CN(C)S(=O)(=O)c1ccc(F)cc1 | -9 | 0 | 74* | -3
O=C1C(c2ccccc2)C(c2ccccc2)NC(c2ccccc2)C1c1ccccc1 (stereo unspecified) | . | . | 111* | 3
O=C(NNCc1ccc(O)cc1)c1ccccc1Cl | 75* | 0 | -13 | -3
SMILES | DENV2 CPE rescue | XiGFP reactiv | Statin myotox sup | Cneo AK release
O=C(C[C@@H]1CC[C@@H]2[C@H](COC[C@@H](O)CN2S(=O)(=O)c2ccc(Cl)cc2)O1)NCCN1CCCC1 | 27* | 0 | 2 | 4
COc1ccc(Br)cc1CN1CCC(N2CCCC2)CC1 | 25* | 0 | 4 | 0
Cc1ccc(Nc2c([N+](=O)[O-])c(=O)oc3ccccc23)cc1 | -6 | 0 | . | .
O=S(=O)(c1ccccc1)N1CC2(C1)[C@H](c1ccccc1)[C@@H](CO)N2CC1CCOCC1 | 36* | 0 | . | .
O=C(Nc1cccc(F)c1)N1CCCCN2[C@@H](CO)[C@H](c3ccc(C#Cc4ccccc4)cc3)[C@@H]2C1 | 0 | 2 | . | -2
C/C=C/c1ccc([C@H]2[C@@H](CO)N3C(=O)CN(C(=O)c4cccc(F)c4)C[C@@H]23)cc1 | 33* | 0 | . | .
Cn1c(NCc2ccccc2)nc2c1c(=O)n(Cc1ccc(Br)cc1)c(=O)n2C | . | . | 23 | -4
CN1CCN(C(=O)C2=C[C@@H](c3ccc(C(F)(F)F)cc3)C[C@@H](OCc3ccc(CO)cc3)O2)CC1 | 78*! | 0 | 25 | 5
Cc1noc(C)c1NC(=O)N(C)C[C@@H]1Oc2ccc(NS(=O)(=O)c3ccccc3)cc2CC(=O)N([C@@H](C)CO)C[C@@H]1C | -2 | 4 | -22 | -13
N#C[C@@H]1[C@@H](c2ccc(-c3cccc(F)c3)cc2)[C@H](CO)N1C(=O)NC1CCCC1 | -16 | 0 | 108* | -3
COC(=O)c1c2oc(c1C(=O)OC)C(=O)N[C@@H](Cc1ccccc1)Cn1cc(nn1)CNC(=O)[C@@H](Cc1ccccc1)NC(=O)N[C@@H](CO)CC2 | -8 | . | . | 21
COCC(=O)N1CC2(C1)CN(C(=O)CN1CCOCC1)[C@@H](CO)c1c2c2ccc(OC)cc2n1C | 6 | 0 | . | .
CN1c2ccc(-c3cccc(F)c3)cc2[C@@H]2[C@@H](CCN2C(=O)Cc2ccccc2)[C@@H]1CO | -5 | 0 | 1 | -5
CCn1ncc(N(C)N)c(Cl)c1=O | -3 | 0 | 89* | -2
C[C@H](CO)N1C[C@H](C)[C@@H](CN(C)C(=O)Nc2cccc(F)c2)Oc2ncc(C3=CCCCC3)cc2C1=O | 20* | 0 | -4 | -1
Nc1[nH]c(C(=O)c2ccc(Br)cc2)c(-c2ccc(Cl)cc2)c1C(=O)NCCc1c[nH]c2ccccc12 | 44* | 0 | . | .
